Results from ChEMBL document CHEMBL5036367, “The BASHY Platform Enables the Assembly of a Fluorescent Bortezomib-GV1001 Conjugate” (ACS Med Chem Lett, 2022).
pIC50: −log10 of the molar value.

Tests used:
[1] = Stability of compound in ammonium acetate assessed as half life at pH 7; format: physicochemical
HT-29 = assay: Cytotoxicity against human HT-29 cells assessed as reduction in cell viability incubated for 24 hrs by MTT assay; format: functional, cell-based; settings: HT-29, 24 h
HeLa [2] = assay: Cytotoxicity against human HeLa cells assessed as reduction in cell viability incubated for 24 hrs by MTT assay; format: functional, cell-based
[3] = Drug uptake in lysosomes of human HT-29 cells assessed as accumulation in lipid droplets by LysoTracker Red and Nile red staining based confocal microscopic analysis; format: ADME, cell-based
Outline: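 HT-29 cells were imaged by confocal fluorescence microscopy using the compound's own fluorescence. Co-staining was with LysoTracker Deep Red for lysosomes and Nile Red for lipid droplets. Colocalization was expressed as the Pearson's correlation coefficient.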

HeLa [4] = assay: Cytotoxicity against oleic acid-induced human HeLa cells assessed as reduction in cell viability incubated for 24 hrs by MTT assay; format: functional, cell-based

Row | SMILES | half-life [1] | pIC50 (HT-29) | pIC50 (HeLa [2]) | Drug uptake [3] | pIC50 (HeLa [4])
1 | CCC1=[N+]2N=C(c3ccccc3)C(=O)O[B-]2([C@H](CC(C)C)NC(=O)[C@@H](Cc2ccccc2)NC(=O)c2cnccn2)Oc2cc(OC)ccc21 (stereo partly specified) | 13 h | 7.71 | 6.87 | Active | < 6.70
2 | CC[C@H](C)[C@H](NC(=O)[C@H](Cc1ccccc1)NC(=O)[C@H](CCCNC(=N)N)NC(=O)[C@H](CC(C)C)NC(=O)[C@H](CCCNC(=N)N)NC(=O)[C@H](CO)NC(=O)[C@@H](NC(=O)[C@H](CC(C)C)NC(=O)[C@H](CC(C)C)NC(=O)[C@H](C)NC(=O)[C@@H]1CCCN1C(=O)[C@H](CCCNC(=N)N)NC(=O)[C@H](C)NC(=O)[C@@H](N)CCC(=O)O)[C@@H](C)O)C(=O)N1CCC[C@H]1C(=O)N[C@@H](CCCCN)C(=O)N[C@H](CSC1CC(=O)N(CCC(=O)NCCOCCOCCOCCOCCC(=O)NCCC(=O)N2Cc3ccccc3-c3c(nnn3CCOCCOCCOCCOc3ccc4c(c3)O[B-]3([C@@H](CC(C)C)NC(=O)[C@@H](Cc5ccccc5)NC(=O)c5cnccn5)OC(=O)C(c5ccccc5)=N[N+]3=C4c3ccccc3)-c3ccccc32)C1=O)C(=O)O (stereo partly specified) |  | 7.00 |  | Not Active | 
3 | COc1ccc2c(c1)O[B-]1([C@H](CC(C)C)NC(=O)[C@@H](Cc3ccccc3)NC(=O)c3cnccn3)OC(=O)C(c3ccccc3)=N[N+]1=C2c1ccccc1 (stereo partly specified) |  | 6.35 |  |  | 
4 | CC(C)C[C@H](NC(=O)[C@H](Cc1ccccc1)NC(=O)c1cnccn1)B(O)O [BORTEZOMIB] |  | 8.49 | 7.70 |  | < 6.70
5 | CCC1=[N+]2N=C(c3ccccc3)C(=O)O[B-]2(c2ccccc2)Oc2cc(OC)ccc21 (stereo unspecified) |  |  |  | Active | 
6 | COc1cccc2c1C(=O)c1c(O)c3c(c(O)c1C2=O)C[C@@](O)(C(=O)CO)C[C@@H]3O[C@H]1C[C@H](N)[C@H](O)[C@H](C)O1 [DOXORUBICIN] |  |  | 7.05 |  | < 6.00
7 | CCc1c2c(nc3ccc(O)cc13)-c1cc3c(c(=O)n1C2)COC(=O)[C@]3(O)CC [7-ETHYL-10-HYDROXYCAMPTOTHECIN] |  |  | 6.46 |  | < 6.00
